In brackets after ≈: the same amount, converted by molar mass.
Legend:
Type in all cases: functional, organism-based
Plasmodium falciparum [1] = assay: (§1) In vitro antimalarial activity against Plasmodium falciparum W2 after 72 hrs in SYBR green fluorescence assay; conditions: W2, 72 h
Summary of the method: (§2)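 P. falciparum D6 or W2 at late-ring/early-trophozoite stage, conditioned 3–4 days in the test medium (TCM, TCMA with Albumax I in place of plasma, FAF folic acid/pABA-free, or FAFA). Cultured 72 h at 37°C (5% CO₂, 5% O₂, N₂) with 11 twofold drug dilutions, 1% parasitemia, 2% hematocrit. SYBR green I lysis buffer added, 1 h at room temperature, RFU read. Plate-edge wells excluded.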

Plasmodium falciparum [2] = assay: In vitro antimalarial activity against Plasmodium falciparum W2 after 72 hrs by SYBR green fluorescence assay; conditions: W2, 72 h; summary of the method: as §2
Plasmodium falciparum [3] = assay: (§3) In vitro antimalarial activity against Plasmodium falciparum D6 after 72 hrs in SYBR green fluorescence assay; conditions: D6, 72 h; summary of the method: as §2
Plasmodium falciparum [4] = assay: Antimalarial activity against Plasmodium falciparum W2 as reduced [3H]hypoxanthine uptake after 72 hrs
Plasmodium falciparum [5] = assay: as §1; conditions: W2, 72 h; remark: listed apart in the source
Plasmodium falciparum [6] = assay: In vitro antimalarial activity against Plasmodium falciparum D6 after 72 hrs by SYBR green fluorescence assay; conditions: D6, 72 h; summary of the method: as §2
Plasmodium falciparum [7] = assay: Antimalarial activity against Plasmodium falciparum D6 as reduced [3H]hypoxanthine uptake after 72 hrs
Plasmodium falciparum [8] = assay: as §3; conditions: D6, 72 h; summary of the method: as §2; remark: listed apart in the source
Plasmodium falciparum [9] = assay: as §3; conditions: D6, 72 h; summary of the method: as §2; remark: listed apart in the source
Plasmodium falciparum [10] = assay: as §1; conditions: W2, 72 h; remark: listed apart in the source

| SMILES | IC50 (Plasmodium falciparum [1]) | IC50 (Plasmodium falciparum [2]) | IC50 (Plasmodium falciparum [3]) | IC50 (Plasmodium falciparum [4]) | IC50 (Plasmodium falciparum [5]) | IC50 (Plasmodium falciparum [6]) | IC50 (Plasmodium falciparum [7]) | IC50 (Plasmodium falciparum [8]) | IC50 (Plasmodium falciparum [9]) | IC50 (Plasmodium falciparum [10]) |
| --- | --- | --- | --- | --- | --- | --- | --- | --- | --- | --- |
| C=CC1CN2CC[C@H]1C[C@H]2[C@H](O)c1ccnc2ccc(OC)cc12 (single isomer, unassigned) [QUININE] | 167 ng/mL (≈ 0.516 µM) | 128 ng/mL (≈ 0.396 µM) | 11.9 ng/mL (≈ 0.0367 µM) | 36 ng/mL (≈ 0.111 µM) | 162 ng/mL (≈ 0.5 µM) | 11.3 ng/mL (≈ 0.0348 µM) | 5 ng/mL (≈ 0.0154 µM) | 14.9 ng/mL (≈ 0.0459 µM) | 15.8 ng/mL (≈ 0.0487 µM) |  |
| C[C@@H]1CC[C@H]2[C@@H](C)C(=O)O[C@@H]3O[C@@]4(C)CC[C@@H]1[C@]32OO4 [ARTEMISININ] | 1 ng/mL (≈ 0.00354 µM) |  | 1.6 ng/mL (≈ 0.00567 µM) | 1.7 ng/mL (≈ 0.00602 µM) | 1.2 ng/mL (≈ 0.00425 µM) |  | 2.4 ng/mL (≈ 0.0085 µM) |  | 1.25 ng/mL (≈ 0.00443 µM) | 1.1 ng/mL (≈ 0.0039 µM) |
| CC[C@H]1OC(=O)[C@H](C)[C@@H](O[C@H]2C[C@@](C)(OC)[C@@H](O)[C@H](C)O2)[C@H](C)[C@@H](O[C@@H]2O[C@H](C)C[C@H](N(C)C)[C@H]2O)[C@](C)(O)C[C@@H](C)CN(C)[C@H](C)[C@@H](O)[C@]1(C)O [AZITHROMYCIN] | 1620 ng/mL (≈ 2.17 µM) | 2730 ng/mL (≈ 3.65 µM) | 14400 ng/mL (≈ 19.2 µM) | 5500 ng/mL (≈ 7.34 µM) | 1850 ng/mL (≈ 2.47 µM) | 15300 ng/mL (≈ 20.4 µM) | 3750 ng/mL (≈ 5 µM) | 10100 ng/mL (≈ 13.4 µM) | 10100 ng/mL (≈ 13.5 µM) | 4490 ng/mL (≈ 5.99 µM) |
| Nc1ccc(S(=O)(=O)c2ccc(N)cc2)cc1 [DAPSONE] |  |  | 10.2 ng/mL (≈ 0.0411 µM) | 124 ng/mL (≈ 0.5 µM) | 156 ng/mL (≈ 0.629 µM) |  | 2.9 ng/mL (≈ 0.0117 µM) | 3.1 ng/mL (≈ 0.0125 µM) |  | 242 ng/mL (≈ 0.973 µM) |
| C[C@H]1c2cccc(O)c2C(=O)C2=C(O)[C@]3(O)C(=O)C(C(N)=O)=C(O)[C@@H](N(C)C)[C@@H]3[C@@H](O)[C@@H]21.O [DOXYCYCLINE] | 2410 ng/mL | 2280 ng/mL | 1850 ng/mL | 814 ng/mL | 1860 ng/mL | 2370 ng/mL | 483 ng/mL | 857 ng/mL | 1180 ng/mL | 2130 ng/mL |
| O[C@@H](c1cc(C(F)(F)F)nc2c(C(F)(F)F)cccc12)[C@H]1CCCCN1 [MEFLOQUINE] | 16.2 ng/mL (≈ 0.0428 µM) | 8.9 ng/mL (≈ 0.0235 µM) | 16 ng/mL (≈ 0.0423 µM) | 2.3 ng/mL (≈ 0.00608 µM) | 17.4 ng/mL (≈ 0.046 µM) | 19.9 ng/mL (≈ 0.0526 µM) |  | 32.8 ng/mL (≈ 0.0867 µM) | 43.7 ng/mL (≈ 0.116 µM) | 9.7 ng/mL (≈ 0.0256 µM) |
| CCc1nc(N)nc(N)c1-c1ccc(Cl)cc1 [PYRIMETHAMINE] |  |  | 0.4 ng/mL (≈ 0.00161 µM) | 11.9 ng/mL (≈ 0.0478 µM) |  |  | 0.1 ng/mL (≈ 0.000402 µM) | 0.5 ng/mL (≈ 0.00201 µM) |  | 37.6 ng/mL (≈ 0.151 µM) |
| COc1ncnc(NS(=O)(=O)c2ccc(N)cc2)c1OC [SULFADOXINE] |  |  | 2.4 ng/mL (≈ 0.00773 µM) | 1110 ng/mL (≈ 3.59 µM) | 1640 ng/mL (≈ 5.29 µM) |  | 16 ng/mL (≈ 0.0516 µM) | 10.5 ng/mL (≈ 0.0338 µM) |  | 2420 ng/mL (≈ 7.79 µM) |

Source: ChEMBL document CHEMBL1143813, “Assessment and continued validation of the malaria SYBR green I-based fluorescence assay for use in malaria drug screening” (Antimicrob Agents Chemother, 2007)
